Drawing on ChEMBL document CHEMBL1153308 (Bioorg Med Chem Lett, 2009), this text covers IC50 for eight compounds.

Experiment [1] in a line: Inhibition of HCV RNA dependent RNA polymerase. Set-up: species or system Hepacivirus hominis.
For experiment [2], the target named is T1, Replicase polyprotein 1ab (Severe acute respiratory syndrome-related coronavirus, UniProt P0C6X7). Put plainly: Inhibition of ATPase activity of SCV helicase assessed as phosphate release by colorimetric assay. In outline: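 Purified SCV NTPase/helicase (400 nM in 50 mM Tris/HCl pH 6.6) preincubated with compounds for 5 min at rt. Stopped with malachite green/molybdate reagent in 1 M HCl. A620 read after 5 min, with phosphate from a standard curve.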

The target in experiment [3] is T1, Replicase polyprotein 1ab. Put plainly: Inhibition of SCV helicase assessed as duplex-DNA unwinding by FRET based assay. In outline: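 Substrate was 25-bp dsDNA with a 20-dT 5′-overhang. SCV helicase (150 nM in 20 mM HEPES pH 7.4) preincubated with compounds for 5 min at rt. Started with 5X reaction solution (5 mM MgCl2, 45 mM ATP, 25 mM DTT, 100 nM dsDNA substrate as 5X concentrations), then 2 min at 37 °C. Stopped with EDTA plus unmodified trap oligomer, with FRET read-out.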

One may read the IC50 as the concentration at which inhibition is half-maximal. As for `O=C(O)/C(O)=C/C(=O)c1cccc(NCc2ccccc2)c1`, the IC50 is 0.96 µM in experiment [1], > 50 µM in experiment [2] and 5.4 µM in experiment [3].

With `O=C(O)/C(O)=C/C(=O)c1ccc(OCc2ccccc2)cc1`, the IC50 in experiment [1] came to 0.96 µM; in experiment [2] it was 41.3 µM; in experiment [3], 39.9 µM.

As for `O=C(O)/C(O)=C/C(=O)c1cccc(NCc2ccc(Cl)cc2)c1`, the figures for the half-inhibitory concentration (IC50) in experiment [1], in experiment [2] and in experiment [3] were 0.96 µM, > 50 µM and 11 µM, respectively.

In the case of `O=C(O)/C(O)=C/C(=O)c1ccccc1OCc1ccccc1`, the IC50 in experiment [1] was 0.96 µM; in experiment [2], > 50 µM; in experiment [3], > 50 µM.

For the compound `O=C(O)/C(O)=C/C(=O)c1ccc(OCc2ccc(Cl)cc2)cc1`, the IC50 in experiment [1] is 0.96 µM; in experiment [2] it was > 50 µM; in experiment [3] it was > 50 µM.

Turning to `O=C(O)/C(O)=C/C(=O)c1cccc(OCc2ccccc2)c1`, the IC50 was 0.96 µM in experiment [1], > 50 µM in experiment [2] and > 50 µM in experiment [3].

On to `O=C(O)/C(O)=C/C(=O)c1ccccc1OCc1ccc(Cl)cc1`, for which the figures for the IC50 in experiment [1], in experiment [2] and in experiment [3] were 0.96 µM, > 50 µM and 28.7 µM, respectively.

Consider `O=C(O)/C(O)=C/C(=O)c1cccc(OCc2ccc(Cl)cc2)c1`, for which the IC50 in experiment [1] was 0.96 µM; in experiment [2] it was 24.4 µM; in experiment [3], 13.6 µM.
